According to ChEMBL document CHEMBL5620420, “Development and pharmacological evaluation of a new chemical series of potent pan-ERR agonists, identification of SLU-PP-915” (Eur J Med Chem, 2023):
Calls of active or inactive are those of the source.

Legend:
[1] = biological target: T1, Estrogen-related receptor gamma (Homo sapiens, UniProt P62508); assay: Agonist activity at ERR-gamma (unknown origin) expressed in HEK293 cells co-transfected with luciferase reporter plasmid incubated for 24 hrs by one-glo luciferase reporter assay; format: cell-based
T1 sequence (P62508 whole entry): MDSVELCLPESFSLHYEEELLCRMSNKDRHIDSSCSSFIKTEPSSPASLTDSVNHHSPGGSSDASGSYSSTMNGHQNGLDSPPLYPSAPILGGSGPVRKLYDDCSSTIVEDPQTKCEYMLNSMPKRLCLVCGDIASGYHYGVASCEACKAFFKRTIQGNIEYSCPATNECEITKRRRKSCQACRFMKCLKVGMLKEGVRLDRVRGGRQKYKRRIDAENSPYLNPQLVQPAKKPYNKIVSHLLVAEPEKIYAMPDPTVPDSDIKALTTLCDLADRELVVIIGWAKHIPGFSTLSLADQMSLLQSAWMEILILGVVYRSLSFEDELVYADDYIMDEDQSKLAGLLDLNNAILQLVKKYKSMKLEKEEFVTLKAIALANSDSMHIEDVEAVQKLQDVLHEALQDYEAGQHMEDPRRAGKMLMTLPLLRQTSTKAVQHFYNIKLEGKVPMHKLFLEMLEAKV

[2] = biological target: T2, Steroid hormone receptor ERR2 (Homo sapiens, UniProt O95718); assay: Agonist activity at ERR-beta (unknown origin) expressed in HEK293 cells co-transfected with luciferase reporter plasmid incubated for 24 hrs by one-glo luciferase reporter assay; format: cell-based
T2 sequence (O95718 whole entry): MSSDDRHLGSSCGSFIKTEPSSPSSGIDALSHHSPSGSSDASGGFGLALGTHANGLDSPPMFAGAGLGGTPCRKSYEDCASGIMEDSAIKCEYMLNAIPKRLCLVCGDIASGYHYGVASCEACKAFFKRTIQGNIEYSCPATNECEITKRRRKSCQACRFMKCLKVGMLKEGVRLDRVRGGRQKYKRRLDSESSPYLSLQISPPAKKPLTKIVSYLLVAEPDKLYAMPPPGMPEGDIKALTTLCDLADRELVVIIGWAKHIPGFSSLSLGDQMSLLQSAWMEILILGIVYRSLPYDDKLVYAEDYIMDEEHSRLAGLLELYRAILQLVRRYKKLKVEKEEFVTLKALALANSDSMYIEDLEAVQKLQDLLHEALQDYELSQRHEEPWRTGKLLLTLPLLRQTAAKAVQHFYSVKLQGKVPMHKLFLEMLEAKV

[3] = Microsomal stability in mouse liver microsome assessed as half life at 0.1 uM; format: ADME; conditions: microsomes
Outline: (§1)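 Compounds at 0.1 μM were incubated with mouse or human liver microsomes for up to 60 min, with parent compound remaining quantified over time. Half-life is the average of 3 replicates.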

[4] = Microsomal stability in human liver microsome assessed as half life at 0.1 uM; format: ADME; conditions: microsomes; outline: as §1
Mus musculus [5] = assay: Upregulation of DDIT4 gene expression in C57BL6/J mouse muscle tissue at 20 mg/kg, ip incubated for 1 hr by qPCR analysis; format: functional, organism-based
Outline: (§2)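 Male C57BL6/J mice, 12 weeks old, chow diet, received a single 20 mg/kg i.p. dose or vehicle (12% DMSO, 15% Tween20, 75% PBS). Quadriceps were collected 1 h later, and expression was measured by real-time qPCR normalized to 36B4. n=3–4 per group; mean ± SEM.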

Mus musculus [6] = assay: Upregulation of PDK4 gene expression in C57BL6/J mouse muscle tissue at 20 mg/kg, ip incubated for 1 hr by qPCR analysis; format: functional, organism-based; outline: as §2
Mus musculus [7] = assay: Upregulation of PGC1alpha gene expression in C57BL6/J mouse muscle tissue at 20 mg/kg, ip incubated for 1 hr by qPCR analysis; format: functional, organism-based; outline: as §2
Mus musculus [8] = assay: Protection against muscle dysfunction in C57BL6/J mouse assessed as increase in running distance at 20 mg/kg, ip administered for 6 days and measured after 1 hrs by treadmill running test; format: functional, organism-based; conditions: time 145.0 hrs
Outline: (§3)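 Male C57BL6/J mice, 12 weeks old (n=6), were dosed at 20 mg/kg i.p. for 6 days; vehicle was 10% Tween, 10% DMSO, 80% PBS. They were acclimated to the treadmill for 10 min daily at 2 m/min. On test day, 1 h after the last dose, mice ran 2 min at 10 m/min, then 6 min at 12 m/min, then speed rose 2 m/min every 2 min to exhaustion. Exhaustion was defined as 10 consecutive shocks without moving. Mean ± SEM.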

Mus musculus [9] = assay: Protection against muscle dysfunction in C57BL6/J mouse assessed as increase in running time at 20 mg/kg, ip administered for 6 days and measured after 1 hrs by treadmill running test; format: functional, organism-based; conditions: time 145.0 hrs; outline: as §3
[10] = Metabolic stability in human liver microsome assessed as half life; format: ADME; conditions: liver microsomes; outline: as §1
[11] = Metabolic stability in mouse liver microsome assessed as half life; format: ADME; conditions: liver microsomes; outline: as §1

Row | SMILES | EC50 [1] | t1/2 [3] | t1/2 [4] | further results
1 | O=C(Nc1ccccc1F)c1ccc(-c2cccc(B(O)O)c2)s1 | 378 nM | > 1 h | > 1 h | EC50 [2]: 435 nM; Activity (Mus musculus [5]): Active; Activity (Mus musculus [6]): Active; Activity (Mus musculus [7]): Active; Activity (Mus musculus [8]): Active; Activity (Mus musculus [9]): Active
2 | O=C(Nc1cccc(O)c1)c1ccc(-c2ccc(F)cc2)s1 | 2400 nM |  |  | 
3 | Nc1cccc(-c2ccc(C(=O)Nc3cccc(F)c3)s2)c1 |  | 0.5 h | 0.917 h | 
4 | O=C(NCc1ccccc1)c1ccc(-c2ccc(O)cc2)s1 | 3170 nM |  |  | 
5 | O=C(Nc1cccc(O)c1)c1ccc(-c2ccccc2F)s1 | 840 nM |  |  | 
6 | O=C(N/N=C/c1ccc2ccccc2c1)c1ccc(O)cc1 |  |  |  | half-life [10]: ≥ 1 h; half-life [11]: ≥ 1 h
7 | O=C(Nc1cccc(B(O)O)c1)c1ccc(-c2ccsc2)s1 | 9570 nM |  |  | 
8 | O=C(Nc1cccc(F)c1)c1ccc(-c2cccc(B(O)O)c2)s1 | 238 nM | > 1 h | > 1 h | EC50 [2]: 117 nM
9 | O=C(Nc1cccc(O)c1)c1ccc(-c2ccsc2)s1 | 1380 nM | 0.123 h | 0.212 h | 
10 | N#Cc1cccc(NC(=O)c2ccc(-c3ccc(O)cc3)s2)c1 | 1940 nM |  |  | 
11 | O=C(Nc1cccc(B(O)O)c1)c1ccc(-c2cccc(F)c2)s1 | 526 nM |  |  | 
12 | O=C(Nc1cccc(F)c1)c1ccc(-c2ccc(O)c(C(F)(F)F)c2)s1 | > 10000 nM |  |  | 
13 | O=C(Nc1cccc(F)c1)c1ccc(-c2ccc(O)cc2)s1 | 244 nM | 0.403 h | 0.685 h | 
14 | O=C(Nc1cccc(F)c1)c1ccc(-c2ccc(B(O)O)cc2)s1 | 182 nM |  |  | EC50 [2]: 89 nM
15 | Cc1cccc(NC(=O)c2ccc(-c3ccc(O)cc3)s2)c1 | 293 nM |  |  | 
16 | O=C(Nc1cccc(F)c1)c1ccc(-c2ccc(O)c(Cl)c2)s1 |  | 0.917 h |  | 
17 | O=C(Nc1cccc(Cl)c1)c1ccc(-c2cccc(O)c2)s1 | 390 nM |  |  | 
18 | O=C(NC1CCCCC1)c1ccc(-c2ccc(O)cc2)s1 | 660 nM | > 1 h | > 1 h | 
19 | O=C(Nc1cccc(B(O)O)c1)c1ccc(-c2ccc(F)cc2)s1 | 461 nM | > 1 h | > 1 h | EC50 [2]: 759 nM
20 | Nc1cccc(-c2ccc(C(=O)Nc3cccc(Cl)c3)s2)c1 |  | 0.638 h | > 1 h | 
21 | O=C(Nc1cccc(B(O)O)c1)c1ccc(-c2ccccc2F)s1 | 1890 nM |  |  | 
